{"source": "ChEMBL document CHEMBL2424598", "about": "“Identification and optimization of pteridinone Toll-like receptor 7 (TLR7) agonists for the oral treatment of viral hepatitis” (J Med Chem, 2013)", "key": {"Cynomolgus monkey [1]": {"system": "Cynomolgus monkey", "experiment": "Agonist activity at […] in po dosed cynomolgus monkey assessed as increase of serum IFNalpha level after 1 to 24 hrs by ELISA", "type": "functional, organism-based", "settings": "Macaca fascicularis", "outline": "(§1)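 Healthy male cynomolgus monkeys, n = 3 per group, dosed either by 30 min iv infusion or orally. Serum was sampled predose and at 1, 2, 4, 8, 12 and 24 h postdose. IFN-α was measured by species-specific ELISA (limit of detection 130 pg/mL) and reported as mean peak serum level ± SD.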"}, "Cynomolgus monkey [2]": {"system": "Cynomolgus monkey", "experiment": "Agonist activity at […] in cynomolgus monkey assessed as increase of serum IFNalpha level at 0.3 mg/kg, po after 1 to 24 hrs by ELISA", "type": "functional, Macaca fascicularis", "outline": "as §1"}, "[3]": {"experiment": "Cmax in cynomolgus monkey at 1 mg/kg, po", "type": "ADME, organism-based, Macaca fascicularis", "design": "dose 1 mg/kg, route oral", "settings": "in vivo", "outline": "(§2)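 Male cynomolgus monkeys, n = 3 per group, received a 30 min iv infusion or an oral dose. Compound was measured in serum (limit of quantitation 0.04 ng/mL), and Cmax is reported as the group mean.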"}, "[4]": {"experiment": "Cmax in cynomolgus monkey at 0.3 mg/kg, po", "type": "ADME, organism-based, Macaca fascicularis", "design": "dose 0.3 mg/kg, route oral", "settings": "in vivo", "outline": "as §2"}, "[5]": {"experiment": "Cmax in cynomolgus monkey at 0.1 mg/kg, po", "type": "ADME, organism-based, Macaca fascicularis", "design": "dose 0.1 mg/kg, route oral", "settings": "in vivo", "outline": "as §2"}, "[6]": {"experiment": "Volume of distribution at steady state in cynomolgus monkey at 0.1 mg/kg, iv and 0.3 mg/kg, po", "type": "ADME, organism-based, Macaca fascicularis", "settings": "in vivo, read-out: Vdss", "outline": "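Healthy male cynomolgus monkeys, n = 3, received a 30 min iv infusion at 0.1 mg/kg or an oral dose at 0.3 mg/kg. The oral formulation was water at pH 3.1 (HCl). Plasma PK parameters (CL, Vss, F) are reported as mean ± SD.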"}, "[7]": {"experiment": "Half life in human liver microsomes", "type": "ADME, Microsome"}, "[8]": {"experiment": "Half life in dog liver microsomes", "type": "ADME, Canis lupus familiaris, Microsome"}, "[9]": {"experiment": "Half life in rat liver microsomes", "type": "ADME, Microsome"}, "[10]": {"experiment": "Half life in mouse liver microsomes", "type": "ADME, Microsome"}, "Toll-like receptor 7": {"target": "T1, Toll-like receptor 7 (Homo sapiens, UniProt Q9NYK1)", "T1 sequence (Q9NYK1 whole entry)": "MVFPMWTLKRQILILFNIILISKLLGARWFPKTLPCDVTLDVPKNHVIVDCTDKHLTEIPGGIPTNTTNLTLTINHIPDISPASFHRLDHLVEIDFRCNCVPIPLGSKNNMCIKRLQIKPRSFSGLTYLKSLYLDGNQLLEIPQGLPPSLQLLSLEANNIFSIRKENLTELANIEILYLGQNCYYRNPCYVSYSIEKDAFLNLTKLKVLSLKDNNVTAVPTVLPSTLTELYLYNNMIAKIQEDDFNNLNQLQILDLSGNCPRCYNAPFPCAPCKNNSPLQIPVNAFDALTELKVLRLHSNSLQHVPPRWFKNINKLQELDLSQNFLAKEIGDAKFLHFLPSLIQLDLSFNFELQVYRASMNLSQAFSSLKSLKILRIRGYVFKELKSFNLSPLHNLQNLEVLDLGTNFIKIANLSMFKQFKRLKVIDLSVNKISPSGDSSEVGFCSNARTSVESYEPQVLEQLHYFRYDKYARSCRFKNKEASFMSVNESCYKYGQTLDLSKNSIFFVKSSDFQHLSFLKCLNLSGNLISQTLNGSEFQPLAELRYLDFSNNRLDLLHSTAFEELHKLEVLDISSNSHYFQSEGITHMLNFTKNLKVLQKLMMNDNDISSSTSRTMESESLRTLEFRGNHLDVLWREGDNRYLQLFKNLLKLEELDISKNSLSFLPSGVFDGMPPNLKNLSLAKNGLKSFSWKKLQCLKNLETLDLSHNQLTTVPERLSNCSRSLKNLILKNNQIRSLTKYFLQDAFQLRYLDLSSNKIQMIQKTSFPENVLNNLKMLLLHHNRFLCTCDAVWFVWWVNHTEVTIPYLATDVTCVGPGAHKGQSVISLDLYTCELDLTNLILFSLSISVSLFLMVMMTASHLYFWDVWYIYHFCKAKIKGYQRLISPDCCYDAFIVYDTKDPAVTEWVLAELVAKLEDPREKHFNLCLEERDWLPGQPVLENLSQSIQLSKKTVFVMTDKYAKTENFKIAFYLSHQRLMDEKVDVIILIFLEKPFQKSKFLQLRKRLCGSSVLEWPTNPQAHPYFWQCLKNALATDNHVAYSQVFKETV", "experiment": "Agonist activity at human TLR7 expressed in HEK293 cells by reporter based assay", "type": "cell-based", "outline": "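HEK293 reporter cell lines, each expressing a single human TLR, with compound titrated up to 100 μM. EC50 taken for TLR7 and TLR8 activation.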"}, "Homo sapiens": {"species_on_record": "Homo sapiens", "experiment": "Selectivity ratio of MEC for TLR8-mediated TNFalpha production in human PBMC to MEC for TLR7-mediated IFNalpha production in human PBMC", "outline": "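Cryopreserved human PBMCs came from leukapheresis of a single healthy donor selected as a consistent responder. Cells were incubated with compound for 24 h over an eight-point concentration range, and cytokine release was measured. MEC is the lowest concentration giving cytokine levels at least 3-fold above untreated cultures, determined per cytokine.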"}, "[11]": {"target": "T2, Toll-like receptor 7 (Homo sapiens) (UniProt Q9NYK1)", "T2 sequence (whole entry)": "T1 sequence (Q9NYK1 whole entry)", "experiment": "Agonist activity at TLR7-mediated IFNalpha production in human PBMC assessed as minimum concentration of compound necessary to generate >3 fold of cytokine levels relative to control", "outline": "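Cryopreserved PBMCs from leukapheresis of a single healthy human donor, chosen as a consistent, robust responder to TLR7 agonist stimulation. Cells were incubated with compound for 24 h over an eight-point concentration range. Secreted IFN-α was measured to build dose-response curves. MEC was taken as the lowest concentration giving cytokine levels ≥3-fold over untreated control cultures.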"}, "Cynomolgus monkey [12]": {"system": "Cynomolgus monkey", "experiment": "Agonist activity at […] in cynomolgus monkey assessed as increase of serum TNFalpha level at 2 mg/kg after 1 to 24 hrs by ELISA"}}, "note": "pEC50: −log10 of the molar value."}
{"smiles": "CCCCOc1nc(N)c2c(n1)N(Cc1cccc(CN3CCCC3)c1)CC(=O)N2", "note": "[VESATOLIMOD]", "values": [{"measurement": "Activity", "setting": "Cynomolgus monkey [1]", "value": "Dose-dependent effect"}, {"measurement": "Activity", "setting": "Cynomolgus monkey [2]", "value": 763, "unit": "pg/mL"}, {"measurement": "Cmax", "setting": "[3]", "value": 20.7, "unit": "ng/mL"}, {"measurement": "Cmax", "setting": "[4]", "value": 4.6, "unit": "ng/mL"}, {"measurement": "Cmax", "setting": "[5]", "value": 1.6, "unit": "ng/mL"}, {"measurement": "Vd", "setting": "[6]", "value": 4.1, "unit": "L/kg"}, {"measurement": "half-life", "setting": "[7]", "value": 30.5, "unit": "min"}, {"measurement": "half-life", "setting": "[8]", "value": 58.6, "unit": "min"}, {"measurement": "half-life", "setting": "[9]", "value": 5.4, "unit": "min"}, {"measurement": "half-life", "setting": "[10]", "value": 4.9, "unit": "min"}, {"measurement": "pEC50", "setting": "Toll-like receptor 7", "value": 6.54}, {"measurement": "Ratio", "setting": "Homo sapiens", "value": 100}, {"measurement": "MEC", "setting": "[11]", "value": 3, "unit": "nM"}, {"measurement": "Activity", "setting": "Cynomolgus monkey [12]", "value": 578, "unit": "pg/mL"}]}
